Env fusion inh: HIV envelope-mediated fusion inhibition; HeLa-JRFL Env/CEM21 cell fusion, luciferase; inhibition, % at 12.3 µM; 360,000 compounds, 1.1% hits;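 active means mean replicate inhibition score of at least 50 and every replicate individually at or above 50; inconclusive means only one of the two criteria met; inactive means mean below 50 and not all replicates reaching 50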;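 further: 0% = plate neutral controls and 100% = maraviroc near 300 nM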
Rtt109 HAT inh: blocks Candida albicans Rtt109/Vps75 acetyltransferase activity; Q5AAJ8; purified Rtt109/Vps75, ThioGlo CoA-SH fluorescence, 4 h; inhibition, % at 34.9 µM; 330,000 compounds, 0.16% hits; AID 540336;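 active means inhibition of at least 50% in every replicate; inconclusive means best replicate reaches 50% inhibition but some replicates fall short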
Target sequence (Q5AAJ8 whole entry, looked up): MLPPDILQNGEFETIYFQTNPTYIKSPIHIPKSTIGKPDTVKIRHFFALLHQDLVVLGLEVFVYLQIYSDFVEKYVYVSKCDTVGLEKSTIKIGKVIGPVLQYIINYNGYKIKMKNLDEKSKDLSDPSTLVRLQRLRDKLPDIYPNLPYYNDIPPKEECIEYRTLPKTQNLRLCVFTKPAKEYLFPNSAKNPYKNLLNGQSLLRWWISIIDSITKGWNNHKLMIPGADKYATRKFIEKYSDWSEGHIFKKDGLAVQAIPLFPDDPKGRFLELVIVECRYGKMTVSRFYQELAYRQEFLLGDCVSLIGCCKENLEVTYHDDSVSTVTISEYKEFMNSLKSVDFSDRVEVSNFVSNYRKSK
GSIS activator: GLuc luminescence reporter in INS-1E cells, primary screen for activators of glucose-dependent secretion of insulin; INS-1E GLuc reporter insulin secretion, 2-3 h; activation, % at 16.6 µM; 370,000 compounds, 0.61% hits;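 active means lowest replicate activation of at least 40%, so every replicate reaches that level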;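 further: 0% = median of neutral control wells and 100% = median of IBMX positive control wells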
miR-122 sensor: blocks miR-122 activity in Huh7 sensor cells. Huh7 miR-122 Renilla luciferase sensor, 48 h; neutral wells = 0, positive control = 100. activation (reporter increase), % at 12.5 µM. 340,000 compounds, 0.3% hits. AID 602342;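 active means mean replicate activation score at least 90 and every replicate individually at or above 90; inconclusive means only one of the two criteria met; inactive means neither criterion met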;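 further: higher luciferase means less miR-122 activity so hits act as miR-122 inhibitors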
dFosB act: enhances mouse delta FosB homodimer DNA binding; P13346; purified delta FosB, TAMRA-CDK5 oligo fluorescence polarization; percent of positive-control signal above neutral wells; activation, % at 25 µM; 340,000 compounds, 0.99% hits; AID 493131;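 active means mean activation above about 17%, with every replicate also reaching it, limit read from the data, passing the limit was not always enough; inconclusive means only one of the two conditions met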
Target sequence (P13346 whole entry, looked up): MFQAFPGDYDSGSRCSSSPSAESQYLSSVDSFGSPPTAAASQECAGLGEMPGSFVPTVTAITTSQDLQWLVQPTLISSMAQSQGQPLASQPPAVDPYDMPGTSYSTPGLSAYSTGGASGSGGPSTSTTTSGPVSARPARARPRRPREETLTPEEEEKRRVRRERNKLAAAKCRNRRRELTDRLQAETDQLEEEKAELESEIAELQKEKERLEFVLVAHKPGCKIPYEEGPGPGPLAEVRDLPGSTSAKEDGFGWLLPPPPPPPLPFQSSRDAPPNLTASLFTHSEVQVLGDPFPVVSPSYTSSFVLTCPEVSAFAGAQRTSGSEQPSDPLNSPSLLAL
Cneo AK release: Cryptococcus neoformans lysis via adenylate kinase release. C. neoformans lysis, adenylate kinase release luminescence, 4 h; normalised: neutral wells 0, clomiphene wells 100. lysis activity, % at 15 µM. 360,000 compounds, 0.2% hits. AID 651654;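 active means mean lysis activity across replicates of at least 80%, whatever share of replicates individually reach that level; inactive means mean lysis activity below 80%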
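Material: C. neoformans cells; Schedule: 4 h static compound exposure, 37 °C, read 1 h post-reagent; Measured by: adenylate kinase release luminescence; Read-out: signal increase indicating cell lysis; Controls: Clomiphene as positive lysis control.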
* marks the source's active call; other numbers are inactive results; ? = inconclusive; . = not tested or not shown; [ ] = another dose, or the depositor's remark. Compounds with a hit are over-represented: about 2.4% of the library has one in this group of screens.

SMILES	Env fusion inh	Rtt109 HAT inh	GSIS activator	miR-122 sensor	dFosB act	Cneo AK release
C[C@@H]1CN(C)C(=O)Cc2cc(N(C)C)ccc2O[C@H]1CN(C)S(C)(=O)=O	.	.	4.5	.	.	.
O=C(N/N=C/c1cccs1)C(O)c1ccccc1 (stereo not given)	-13.1	-0.9	7.1	197.1*	2.2	-2.2
CC(=O)Nc1ccc(OCC(=O)NCc2ccccc2)cc1	3.0	52.4*	-3.3	.	-0.9	.
CCCNC(=O)C[C@@H]1C[C@@H]2c3cc(NC(=O)CN(C)C)ccc3O[C@@H]2[C@H](CO)O1	91.3*[16.7 µM]	.	-1.3	7.2[16.7 µM]	.	-1.6
O=C(c1cccc(S(=O)(=O)N2CCCCCC2)c1)N1CCN(c2ccccc2F)CC1	-3.5	.	-50.4	16.3	-3.7	0.3
C[C@H]1CN([C@@H](C)CO)S(=O)(=O)c2ccc(/C=C/c3ccccc3)cc2O[C@@H]1CN(C)C(=O)Nc1ccc(F)cc1	14.4[16.7 µM]	.	-22.8	6.3[16.7 µM]	.	2.6
COc1ccc(C(C#N)=Cc2ccc(OC)c(OC)c2)cc1	-29.1	.	80.3*	-10.0	.	4.5
C[C@@H]1CN([C@H](C)CO)C(=O)Cc2cc(NC(=O)CCCCCC(=O)Nc3ccccc3N)ccc2O[C@@H]1CN(C)Cc1ccc(Oc2ccccc2)cc1	56.1*[16.7 µM]	.	8.2	-7.1[16.7 µM]	.	-1.0
CC(=O)c1cccc(NC(=O)c2cccc(N3C(=O)c4ccccc4C3=O)c2)c1	-19.4	-4.4	-3.9	.	31.1*	8.2
COc1ccc(S(=O)(=O)Nc2cc(C)c(O)c(S(=O)(=O)c3ccccc3)c2)cc1	-28.9	-5.3	.	129.1*	0.8	0.1
O=C(Nc1ccncc1)c1ccc(Cl)c(S(=O)(=O)N2CCc3ccccc32)c1	89.6*	17.1	-17.6	.	?	7.1
COc1ccc(Cc2c(-c3ccco3)nc3c(C)cc(Br)cn23)c(C)c1	73.3*	.	.	-2.5	.	-0.5
COC(=O)CNC(=O)CNC(=O)c1nn(-c2ccc(OC)c(OC)c2)c(=O)c2ccccc12	7.5	.	-2.4	0.7	-9.3	2.3
CC(C)CCn1c(=O)c2ccccc2n2c(CN3CCOCC3)nnc12	-0.6	0.8	45.0*	.	-4.1	.
CN(C)C(=O)C[C@@H]1C[C@H]2c3cc(NC(=O)C4CCOCC4)ccc3O[C@H]2[C@H](CO)O1	2.2[16.7 µM]	.	-9.1	-2.5[16.7 µM]	.	-0.6
COCCNc1nc(NCCCN(C)C)c2sccc2n1	6.2	.	66.1*	-2.9	.	0.3
C[C@H](CO)N1C[C@H](C)[C@H](CN(C)Cc2ccncc2)Oc2ncc(C#Cc3ccccn3)cc2C1=O	-16.9[16.7 µM]	.	-2.2	-7.0[16.7 µM]	.	0.1
Cc1cccc(S(=O)(=O)NC2CCCCCCC2)c1	11.2	16.7	-14.4	158.8*	-3.7	-1.5
CN(C)CCCNC(=S)N(CCN(C)C)Cc1cc2cc3c(cc2[nH]c1=O)OCCO3	-5.3	0.7	-3.0	-4.8	7.9	5.2
C[C@H]1CN([C@@H](C)CO)C(=O)c2ccccc2-c2ccccc2CO[C@H]1CN(C)S(=O)(=O)CC(F)(F)F	-0.5[16.7 µM]	.	.	.	.	-2.3
O=C(NC1CCCCC1)N1CC(=O)N2[C@H](CO)[C@@H](c3ccc(-c4ccccc4)cc3)[C@H]2C1	.	.	-10.0	.	.	.
NS(=O)(=O)c1ccc(CNc2ncnc3sccc23)cc1	-8.2	3.0	-0.5	1.9	-1.4	-3.1
Cc1ccc(NS(=O)(=O)c2ccc3c(c2)N(C)CCO3)cc1	3.9	5.5	0.8	.	2.8	0.8
Cn1c(=O)c2c(ncn2Cc2ccc(Cl)c(Cl)c2)n(C)c1=O	65.9*	0.4	-5.2	-18.2	-1.7	-0.2
COC(=O)c1ccc(NC(=O)c2cccc(N3C(=O)C4C5C=CC(C6CC56)C4C3=O)c2)cc1 (stereo not given)	63.8*	1.5	-5.1	.	27.5*	2.0
SMILES	Env fusion inh	Rtt109 HAT inh	GSIS activator	miR-122 sensor	dFosB act	Cneo AK release
Cc1noc(C)c1NC(=O)Nc1ccc2c(c1)C(=O)N([C@@H](C)CO)C[C@@H](C)[C@@H](CN(C)S(=O)(=O)c1cccs1)OCCCC[C@H](C)O2	-13.6[16.7 µM]	.	-1.3	12.3[16.7 µM]	.	0.7
Oc1ccccc1C1SC(c2ccccc2O)SC(c2ccccc2O)S1 (stereo not given)	-0.7	-2.3	152.9*	-0.5	-1.5	-0.1
COc1ccccc1NS(=O)(=O)c1cccc(C(=O)N/N=C/c2c(C)nn(-c3ccccc3)c2N2CCCC2)c1	.	-1.1	73.3*	.	-13.2	.
CC[N+]1(C)CCC(O)(/C=C/c2ccccc2)C(C(=O)/C=C/c2ccccc2)C1 (stereo not given)	-62.0	2.3	80.0*	1.2	6.4	.
COc1ccc(CC(=O)Nc2cc(Cl)ccc2C(=O)O)cc1	-1.6	0.0	2.7	1.6	-3.1	-0.2
COC1=CC(=O)c2c(ccc3ncnc(N)c23)C1=O	76.2*	0.8	.	-3.2	-8.8	.
C=CC(=O)Nc1cccc(Oc2ncnc3[nH]cc(-c4cnc5ccccc5c4)c23)c1	57.1*	1.5	.	-5.1	1.0	1.5
CCOC(=O)N(C)c1c(CC)nc2c(OCc3cc(Cl)cc(Cl)c3)cccn12	56.0*	.	.	-1.0	.	13.8
CCN(CC)C(=O)C1(P(=O)(c2ccccc2)c2ccccc2)CCC1	21.3	.	89.7*	-4.9	.	-2.1
C=CCc1cccc(/C=N/NC(=O)CCC(=O)Nc2ccc(C)cc2)c1O	-12.9	-6.9	225.3*	-6.3	12.8	-0.2
O=C(C[C@@H]1CC[C@H]2[C@@H](COC[C@@H](O)CN2C(=O)c2ccc(F)cc2)O1)NC1Cc2ccccc2C1	66.9*[16.7 µM]	.	-0.9	-0.4[16.7 µM]	.	-2.5
C[C@H]1CN([C@@H](C)CO)C(=O)Cc2cc(NC(=O)CCCCCC(=O)Nc3ccccc3N)ccc2O[C@H]1CN(C)C(=O)Nc1cccc2ccccc12	.	.	4.6	.	.	.
COC(=O)CSc1nc2nc(C)c(Br)cc2[nH]1	-118.2	-9.6	.	4.4	-7.5	2.5
CCC[C@@H]1C[C@@]1(CCC)[C@@H](NP(=O)(c1ccccc1)c1ccccc1)c1ccc(C(=O)OC)cc1	95.7*	.	.	.	.	.
O=C(Nc1ccc(F)cc1)Nc1ccc2c(c1)[C@@H]1C[C@H](CC(=O)N3CCCCC3)O[C@@H](CO)[C@@H]1O2	74.9*[16.7 µM]	.	-6.3	5.2[16.7 µM]	.	-0.7
Cc1ccc(S(=O)(=O)N(C)C[C@@H]2Oc3ccc(NC(=O)Nc4ccc(C(F)(F)F)cc4)cc3CC(=O)N([C@H](C)CO)C[C@@H]2C)cc1	75.9*[16.7 µM]	.	-10.4	122.7*[16.7 µM]	.	-0.4
COc1ccc(/C=C/C(=O)NC(=S)NN2CCCCC2c2cccnc2)cc1OC (stereo not given)	6.5	-1.8	70.1*	.	-4.0	.
CC(=O)Nc1cc(S(=O)(=O)Nc2ccccc2)c(C)cc1C	.	2.0	.	36.1	2.4	0.0
O=C(O)c1ccc(S(=O)(=O)N(Cc2ccc(F)cc2)C2CCCCC2)cc1	13.2	-2.5	.	-3.1	-11.1	1.9
COc1ccc(OC)c(CNS(=O)(=O)c2cc(-c3cc(C)no3)ccc2OC)c1	3.1	-5.2	27.5	13.4	-9.5	-1.4
